From ChEMBL document CHEMBL3286317, “Synthesis and biological evaluation of a unique heparin mimetic hexasaccharide for structure-activity relationship studies” (J Med Chem, 2014)
pKd, pKi: −log10 of the molar value. Calls of active or inactive are those of the source. The rule behind the calls is not given here.

Legend:
[1] = molecular target: T1, Bone morphogenetic protein 2 (Homo sapiens, UniProt P12643); assay: Binding affinity to human recombinant BMP2 by surface plasmon resonance assay
T1 sequence (P12643 whole entry): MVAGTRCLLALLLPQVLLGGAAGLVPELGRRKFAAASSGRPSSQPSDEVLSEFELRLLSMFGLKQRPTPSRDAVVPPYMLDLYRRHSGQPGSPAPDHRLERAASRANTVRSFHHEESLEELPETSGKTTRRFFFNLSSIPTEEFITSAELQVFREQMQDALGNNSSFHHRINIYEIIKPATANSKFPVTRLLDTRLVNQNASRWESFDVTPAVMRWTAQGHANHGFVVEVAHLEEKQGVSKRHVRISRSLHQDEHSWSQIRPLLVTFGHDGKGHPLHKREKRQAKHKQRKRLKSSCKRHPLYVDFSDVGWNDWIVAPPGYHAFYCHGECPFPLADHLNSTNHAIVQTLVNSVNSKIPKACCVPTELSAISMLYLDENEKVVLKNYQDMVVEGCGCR
Procedure, shortened: (§1)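 Biotinylated low-molecular-weight heparin was captured on a neutravidin surface. Protein at varying concentrations was mixed with a hexasaccharide dilution series and injected. Free protein was read from a quadratic slope-vs-concentration standard curve. KD = [P_free][H_total]/[P_bound], averaged over three hexasaccharide concentrations.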

[2] = molecular target: Sonic hedgehog protein (Homo sapiens, UniProt Q15465); assay: Binding affinity to human recombinant Shh by surface plasmon resonance assay; procedure, shortened: as §1
Sequence of Sonic hedgehog protein (Q15465 24-197 limits assumed): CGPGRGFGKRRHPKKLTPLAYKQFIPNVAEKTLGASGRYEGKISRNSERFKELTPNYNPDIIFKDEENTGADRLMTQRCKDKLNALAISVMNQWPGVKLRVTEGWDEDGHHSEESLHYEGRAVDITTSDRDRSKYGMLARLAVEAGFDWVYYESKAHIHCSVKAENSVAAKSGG

[3] = molecular target: T2, P-selectin/P-selectin glycoprotein ligand 1 (Homo sapiens, UniProt P16109+Q14242); assay: Inhibition of PSEL/PSGL1 (unknown origin) interaction; assay type: protein assay
T2 sequence (Q14242 whole entry): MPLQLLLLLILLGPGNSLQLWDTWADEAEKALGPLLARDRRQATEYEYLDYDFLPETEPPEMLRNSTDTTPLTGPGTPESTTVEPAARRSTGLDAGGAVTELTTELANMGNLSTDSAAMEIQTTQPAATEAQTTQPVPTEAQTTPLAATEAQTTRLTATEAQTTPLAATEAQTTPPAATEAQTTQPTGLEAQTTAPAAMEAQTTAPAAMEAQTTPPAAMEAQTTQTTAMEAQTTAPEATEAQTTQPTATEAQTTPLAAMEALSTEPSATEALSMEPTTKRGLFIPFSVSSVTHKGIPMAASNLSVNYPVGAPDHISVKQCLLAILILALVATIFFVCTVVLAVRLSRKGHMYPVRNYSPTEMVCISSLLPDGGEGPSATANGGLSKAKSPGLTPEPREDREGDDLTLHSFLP
T2 sequence (P16109 whole entry): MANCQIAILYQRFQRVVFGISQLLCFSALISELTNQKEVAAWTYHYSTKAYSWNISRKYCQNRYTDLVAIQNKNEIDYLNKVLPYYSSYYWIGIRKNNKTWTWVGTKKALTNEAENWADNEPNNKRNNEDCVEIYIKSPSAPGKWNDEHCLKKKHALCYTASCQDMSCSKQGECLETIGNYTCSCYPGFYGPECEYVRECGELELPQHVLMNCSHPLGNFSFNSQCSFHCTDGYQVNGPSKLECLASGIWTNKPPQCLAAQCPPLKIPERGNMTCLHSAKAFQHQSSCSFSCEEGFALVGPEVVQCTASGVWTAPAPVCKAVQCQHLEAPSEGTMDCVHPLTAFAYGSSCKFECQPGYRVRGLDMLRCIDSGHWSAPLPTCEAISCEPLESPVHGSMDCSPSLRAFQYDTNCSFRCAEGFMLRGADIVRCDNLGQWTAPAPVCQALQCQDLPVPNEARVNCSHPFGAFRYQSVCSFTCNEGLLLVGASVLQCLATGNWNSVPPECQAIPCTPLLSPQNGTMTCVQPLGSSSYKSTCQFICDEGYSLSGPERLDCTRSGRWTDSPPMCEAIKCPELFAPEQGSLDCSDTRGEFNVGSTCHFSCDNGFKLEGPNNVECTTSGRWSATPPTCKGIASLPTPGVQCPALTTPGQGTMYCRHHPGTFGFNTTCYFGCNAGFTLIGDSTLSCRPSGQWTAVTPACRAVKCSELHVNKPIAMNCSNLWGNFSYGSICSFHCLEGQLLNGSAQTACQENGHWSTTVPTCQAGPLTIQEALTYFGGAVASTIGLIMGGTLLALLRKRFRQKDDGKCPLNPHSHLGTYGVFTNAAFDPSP
Procedure, shortened: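 Hexasaccharide dilution series mixed with 50 nM PSEL and passed over a PSGL1-Fc-coated SPR surface. Equilibrium response was measured. IC50 came from nonlinear regression of response vs concentration, and Ki from the Cheng–Prusoff equation.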

[4] = molecular target: T3, C-X-C motif chemokine 2 (Homo sapiens, UniProt P19875); assay: Binding affinity to human recombinant CXCL2 by surface plasmon resonance assay; procedure, shortened: as §1
T3 sequence (P19875 whole entry): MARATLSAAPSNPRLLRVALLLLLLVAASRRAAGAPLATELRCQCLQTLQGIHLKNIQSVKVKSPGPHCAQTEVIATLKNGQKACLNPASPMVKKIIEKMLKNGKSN

[5] = molecular target: T4, Vascular endothelial growth factor A, long form (Homo sapiens, UniProt P15692); assay: Binding affinity to human recombinant VEGF165 by surface plasmon resonance assay; procedure, shortened: as §1
T4 sequence (P15692 whole entry): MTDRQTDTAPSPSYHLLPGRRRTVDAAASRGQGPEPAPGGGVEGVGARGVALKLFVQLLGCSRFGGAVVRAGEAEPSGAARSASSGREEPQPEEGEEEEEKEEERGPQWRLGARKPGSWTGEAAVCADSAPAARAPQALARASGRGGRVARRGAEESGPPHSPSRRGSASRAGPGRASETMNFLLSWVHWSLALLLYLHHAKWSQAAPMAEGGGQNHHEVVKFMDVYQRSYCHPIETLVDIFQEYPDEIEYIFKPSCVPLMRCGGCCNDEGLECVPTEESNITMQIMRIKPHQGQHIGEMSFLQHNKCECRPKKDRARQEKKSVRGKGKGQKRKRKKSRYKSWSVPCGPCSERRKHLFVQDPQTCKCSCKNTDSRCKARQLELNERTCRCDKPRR

[6] = molecular target: Bone morphogenetic protein 6 (Homo sapiens, UniProt P22004); assay: Binding affinity to human recombinant BMP6 by surface plasmon resonance assay; procedure, shortened: as §1
Sequence of Bone morphogenetic protein 6 (P22004 375-513 limits assumed): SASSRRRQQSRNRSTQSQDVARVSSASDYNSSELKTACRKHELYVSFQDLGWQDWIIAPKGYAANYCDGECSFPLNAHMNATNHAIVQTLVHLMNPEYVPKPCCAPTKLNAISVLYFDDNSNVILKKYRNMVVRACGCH

[7] = molecular target: T5, Bone morphogenetic protein 4 (Homo sapiens, UniProt P12644); assay: Binding affinity to human recombinant BMP4 by surface plasmon resonance assay; procedure, shortened: as §1
T5 sequence (P12644 whole entry): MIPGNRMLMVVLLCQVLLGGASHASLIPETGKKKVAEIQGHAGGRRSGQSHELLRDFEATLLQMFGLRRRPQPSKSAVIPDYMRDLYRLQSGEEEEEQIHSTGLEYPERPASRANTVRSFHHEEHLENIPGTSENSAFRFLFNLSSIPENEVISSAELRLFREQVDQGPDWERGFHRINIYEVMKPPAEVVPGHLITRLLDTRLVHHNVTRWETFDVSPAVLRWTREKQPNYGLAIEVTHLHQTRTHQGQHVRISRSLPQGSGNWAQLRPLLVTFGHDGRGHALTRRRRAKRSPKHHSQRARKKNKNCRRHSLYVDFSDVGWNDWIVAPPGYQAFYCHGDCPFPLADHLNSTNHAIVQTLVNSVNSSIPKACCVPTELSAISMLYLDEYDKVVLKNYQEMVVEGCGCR

[8] = molecular target: Fibroblast growth factor 2 (Homo sapiens, UniProt P09038); assay: Binding affinity to human recombinant FGF2 at 780 uM by STD-NMR analysis
Sequence of Fibroblast growth factor 2 (P09038 143-288 limits assumed): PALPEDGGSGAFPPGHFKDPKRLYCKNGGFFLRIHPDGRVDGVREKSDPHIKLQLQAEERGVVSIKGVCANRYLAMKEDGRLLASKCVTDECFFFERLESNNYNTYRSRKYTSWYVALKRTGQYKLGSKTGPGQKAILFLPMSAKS

Row | pKd [1] | pKd [2] | pKi [3] | pKd [4] | pKd [5] | pKd [6] | pKd [7] | Activity [8] | Structure (SMILES)
1 | 4.47 | 4.64 | 4.02 | 0.60 | 4.85 | 5.05 | 0.60 | Active | CCCCCO[C@H]1O[C@H](COS(=O)(=O)O)[C@@H](O[C@@H]2O[C@@H](C(=O)O)[C@@H](O[C@H]3O[C@H](COS(=O)(=O)O)[C@@H](O[C@@H]4O[C@@H](C(=O)O)[C@@H](O[C@H]5O[C@H](COS(=O)(=O)O)[C@@H](O[C@@H]6O[C@@H](C(=O)O)[C@@H](O)[C@H](O)[C@H]6OS(=O)(=O)O)[C@H](O)[C@H]5NC(C)=O)[C@H](O)[C@H]4OS(=O)(=O)O)[C@H](O)[C@H]3NS(=O)(=O)O)[C@H](O)[C@H]2O)[C@H](O)[C@H]1NC(C)=O
2 | 4.62 | 4.57 | 3.60 | 0.60 | 4.18 | 0.60 | 0.60 | Active | CCCCCO[C@H]1O[C@H](COS(=O)(=O)O)[C@@H](O[C@@H]2O[C@@H](C(=O)O)[C@@H](O[C@H]3O[C@H](COS(=O)(=O)O)[C@@H](O[C@@H]4O[C@@H](C(=O)O)[C@@H](O[C@H]5O[C@H](COS(=O)(=O)O)[C@@H](O[C@@H]6O[C@@H](C(=O)O)[C@@H](O)[C@H](O)[C@H]6OS(=O)(=O)O)[C@H](O)[C@H]5NC(C)=O)[C@H](O)[C@H]4OS(=O)(=O)O)[C@H](O)[C@H]3NC(C)=O)[C@H](O)[C@H]2OS(=O)(=O)O)[C@H](O)[C@H]1NC(C)=O
3 | 4.34 | 3.91 | 3.45 | 0.60 | 4.07 | 0.60 | 0.60 | Active | NCCCCCO[C@H]1O[C@H](CO)[C@@H](O[C@@H]2O[C@@H](C(=O)O)[C@@H](O[C@H]3O[C@H](CO)[C@@H](O[C@@H]4O[C@@H](C(=O)O)[C@@H](O[C@H]5O[C@H](CO)[C@@H](O[C@@H]6O[C@@H](C(=O)O)[C@@H](O)[C@H](O)[C@H]6OS(=O)(=O)O)[C@H](O)[C@H]5NS(=O)(=O)O)[C@H](O)[C@H]4OS(=O)(=O)O)[C@H](O)[C@H]3NS(=O)(=O)O)[C@H](O)[C@H]2OS(=O)(=O)O)[C@H](O)[C@H]1NS(=O)(=O)O
